Reference: ChEMBL document CHEMBL5724801, “EUbOPEN Chemogenomics Library - Multiplex” (2024)
Where “and” joins values, the source holds several entries; their conditions need not be identical. Equal entries are not always repeated.

System: Fibroblast
Assay: Multiplex assay against human fibroblast
Format: toxicity, cell-based
Method in brief: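 Four dyes were applied at seeding to live cells: Hoechst33342, BioTracker Green Microtubule Cytoskeleton Dye, MitoTracker Red and Annexin V Alexa Fluor 680. Imaging after compound addition used a CQ1 microscope at 37°C and 5% CO2. CellPathfinder machine-learning gating then sorted cells into Hoechst high-intensity objects or normal cells, normal cells into healthy, pyknosed or fragmented nuclei, and pyknosed cells into mitotic or apoptotic, with tubulin, mitochondrial-mass and membrane-permeability phenotypes given as per cents of healthy-nucleus cells.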

[1] = 12 h, 1 µM, compound concentration 1 uM
[2] = 12 h, 10 µM, compound concentration 10 uM
[3] = 24 h, 1 µM, compound concentration 1 uM
[4] = 24 h, 10 µM, compound concentration 10 uM
[5] = 48 h, 1 µM, compound concentration 1 uM
[6] = 48 h, 10 µM, compound concentration 10 uM

O=C(CCCc1ccccc1)Nc1nc2ccccc2c(=O)s1
Population Apoptotic (%) [1]: 58% and 34%
Population Fragmented Nuclei (%) [1]: 9% and 19%
Population Healthy Nuclei (%) [1]: 66% and 49%
Population Hoechst High Intensity Objects (%) [1]: 2% and 3%
Population Membrane Permeable-Phenotype (%) [1]: 0% and 9%
Population Mitochondria Different-Phenotype (%) [1]: 4% and 7%
Population Mitotic Cells (%) [1]: 41% and 65%
Population Normal (%) [1]: 97% and 96%
Population Pyknosed Nuclei (%) [1]: 23% and 31%
Population Tubulin-Different-Phenotype (%) [1]: 34% and 35%
Total Cell Count [1]: 127 and 135
Population Apoptotic (%) [2]: 51% and 31%
Population Fragmented Nuclei (%) [2]: 21% and 26%
Population Healthy Nuclei (%) [2]: 58% and 38%
Population Hoechst High Intensity Objects (%) [2]: 2% and 12%
Population Mitotic Cells (%) [2]: 48% and 68%
Population Normal (%) [2]: 97% and 87%
Population Pyknosed Nuclei (%) [2]: 20% and 35%
Population Tubulin-Different-Phenotype (%) [2]: 28% and 48%
Total Cell Count [2]: 147 and 133
Population Apoptotic (%) [3]: 50% and 42%
Population Fragmented Nuclei (%) [3]: 13% and 21%
Population Healthy Nuclei (%) [3]: 68% and 51%
Population Hoechst High Intensity Objects (%) [3]: 2% and 5%
Population Membrane Permeable-Phenotype (%) [3]: 0% and 4%
Population Mitochondria Different-Phenotype (%) [3]: 5% and 4%
Population Mitotic Cells (%) [3]: 50% and 57%
Population Normal (%) [3]: 97% and 94%
Population Pyknosed Nuclei (%) [3]: 18% and 26%
Population Tubulin-Different-Phenotype (%) [3]: 20% and 35%
Total Cell Count [3]: 147 and 131
Population Apoptotic (%) [4]: 46% and 53%
Population Fragmented Nuclei (%) [4]: 19% and 34%
Population Healthy Nuclei (%) [4]: 60% and 39%
Population Hoechst High Intensity Objects (%) [4]: 5%
Population Membrane Permeable-Phenotype (%) [4]: 0% and 18%
Population Mitotic Cells (%) [4]: 53% and 46%
Population Normal (%) [4]: 94%
Population Pyknosed Nuclei (%) [4]: 20% and 25%
Total Cell Count [4]: 135 and 134
Population Apoptotic (%) [5]: 59% and 42%
Population Fragmented Nuclei (%) [5]: 13% and 26%
Population Healthy Nuclei (%) [5]: 66% and 58%
Population Hoechst High Intensity Objects (%) [5]: 5% and 2%
Population Membrane Permeable-Phenotype (%) [5]: 1% and 4%
Population Mitochondria Different-Phenotype (%) [5]: 1% and 6%
Population Mitotic Cells (%) [5]: 40% and 57%
Population Normal (%) [5]: 94% and 97%
Population Pyknosed Nuclei (%) [5]: 19% and 15%
Population Tubulin-Different-Phenotype (%) [5]: 32% and 50%
Total Cell Count [5]: 146 and 127
Population Apoptotic (%) [6]: 58% and 77%
Population Fragmented Nuclei (%) [6]: 19% and 40%
Population Healthy Nuclei (%) [6]: 58% and 43%
Population Hoechst High Intensity Objects (%) [6]: 2% and 5%
Population Membrane Permeable-Phenotype (%) [6]: 1% and 10%
Population Mitotic Cells (%) [6]: 41% and 22%
Population Normal (%) [6]: 97% and 94%
Population Pyknosed Nuclei (%) [6]: 22% and 16%
Population Tubulin-Different-Phenotype (%) [6]: 26% and 73%
Total Cell Count [6]: 143 and 119

Cc1noc(-c2ccc(-c3ccc(CC(=O)O)cc3)cc2)c1NC(=O)O[C@H](C)c1ccccc1Cl
Population Apoptotic (%) [1]: 22% and 58%
Population Fragmented Nuclei (%) [1]: 14% and 21%
Population Healthy Nuclei (%) [1]: 77% and 60%
Population Hoechst High Intensity Objects (%) [1]: 0% and 5%
Population Membrane Permeable-Phenotype (%) [1]: 0% and 5%
Population Mitochondria Different-Phenotype (%) [1]: 1% and 2%
Population Mitotic Cells (%) [1]: 77% and 41%
Population Normal (%) [1]: 100% and 95%
Population Pyknosed Nuclei (%) [1]: 8% and 18%
Population Tubulin-Different-Phenotype (%) [1]: 10% and 26%
Total Cell Count [1]: 106 and 140
Population Apoptotic (%) [2]: 40% and 29%
Population Fragmented Nuclei (%) [2]: 20% and 17%
Population Healthy Nuclei (%) [2]: 62% and 45%
Population Hoechst High Intensity Objects (%) [2]: 1% and 6%
Population Membrane Permeable-Phenotype (%) [2]: 1% and 2%
Population Mitochondria Different-Phenotype (%) [2]: 6% and 10%
Population Mitotic Cells (%) [2]: 60% and 70%
Population Normal (%) [2]: 98% and 93%
Population Pyknosed Nuclei (%) [2]: 17% and 36%
Population Tubulin-Different-Phenotype (%) [2]: 31% and 57%
Total Cell Count [2]: 119 and 90
Population Apoptotic (%) [3]: 20% and 52%
Population Fragmented Nuclei (%) [3]: 16% and 30%
Population Healthy Nuclei (%) [3]: 78% and 57%
Population Hoechst High Intensity Objects (%) [3]: 0% and 2%
Population Membrane Permeable-Phenotype (%) [3]: 0% and 1%
Population Mitochondria Different-Phenotype (%) [3]: 1% and 7%
Population Mitotic Cells (%) [3]: 80% and 47%
Population Normal (%) [3]: 100% and 97%
Population Pyknosed Nuclei (%) [3]: 4% and 12%
Population Tubulin-Different-Phenotype (%) [3]: 10% and 28%
Total Cell Count [3]: 102 and 161
Population Apoptotic (%) [4]: 50% and 32%
Population Fragmented Nuclei (%) [4]: 20% and 26%
Population Healthy Nuclei (%) [4]: 68% and 41%
Population Hoechst High Intensity Objects (%) [4]: 1%
Population Membrane Permeable-Phenotype (%) [4]: 0%
Population Mitochondria Different-Phenotype (%) [4]: 7% and 10%
Population Mitotic Cells (%) [4]: 50% and 67%
Population Normal (%) [4]: 98%
Population Pyknosed Nuclei (%) [4]: 11% and 31%
Population Tubulin-Different-Phenotype (%) [4]: 29% and 65%
Total Cell Count [4]: 122 and 98
Population Apoptotic (%) [5]: 44% and 60%
Population Fragmented Nuclei (%) [5]: 18% and 35%
Population Healthy Nuclei (%) [5]: 73% and 55%
Population Hoechst High Intensity Objects (%) [5]: 1% and 2%
Population Membrane Permeable-Phenotype (%) [5]: 1% and 5%
Population Mitochondria Different-Phenotype (%) [5]: 1% and 3%
Population Mitotic Cells (%) [5]: 55% and 40%
Population Normal (%) [5]: 98% and 97%
Population Pyknosed Nuclei (%) [5]: 8%
Population Tubulin-Different-Phenotype (%) [5]: 16% and 25%
Total Cell Count [5]: 112 and 171
Population Apoptotic (%) [6]: 23% and 39%
Population Fragmented Nuclei (%) [6]: 30% and 40%
Population Healthy Nuclei (%) [6]: 55% and 37%
Population Hoechst High Intensity Objects (%) [6]: 4% and 2%
Population Membrane Permeable-Phenotype (%) [6]: 2% and 0%
Population Mitochondria Different-Phenotype (%) [6]: 4% and 10%
Population Mitotic Cells (%) [6]: 76% and 60%
Population Normal (%) [6]: 95% and 97%
Population Pyknosed Nuclei (%) [6]: 13% and 22%
Population Tubulin-Different-Phenotype (%) [6]: 35% and 69%
Total Cell Count [6]: 133 and 107
